Measurements published in ChEMBL document CHEMBL5344415, “Synthesis and Characterization of Phenylalanine Amides Active against Mycobacterium abscessus and Other Mycobacteria” (J Med Chem, 2023).
Converted amounts (≈) assume the structure as drawn.

Legend:
[1] = tested on: Mycobacterium intracellulare; test: Antibacterial activity against Mycobacterium intracellulare ATCC 35761 expressing tomato RFP assessed as bacterial growth inhibition incubated for 5 days in 7H9 medium by RFP fluorescence based broth microdilution method; assay type: functional; conditions: ATCC 35761, 120 h, time 5 day
Procedure, shortened: (§1)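 Broth microdilution in 7H9 with 10 % ADS and 0.05 % Tween 80. Twofold nine-point dilution series. Inoculum 5 x 10⁵ cells/mL taken from a mid-log preculture. Incubation at 37 °C, 3 days for M. smegmatis and M. abscessus, 5 days for M. intracellulare. Read-out by RFP fluorescence (ex 544/em 590 nm). Controls were 1 % DMSO and 100 μM amikacin. MIC₉₀ from duplicates, averaged.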

[2] = tested on: Mycobacteroides abscessus; test: Antibacterial activity against Mycobacterium abscessus ATCC 19977 expressing tomato RFP assessed as bacterial growth inhibition incubated for 3 days in 7H9 medium by RFP fluorescence based broth microdilution method; assay type: functional; conditions: ATCC 19977, 72 h, time 3 day; procedure, shortened: as §1
[3] = tested on: Mycobacteroides abscessus; test: Antibacterial activity against Mycobacterium abscessus ATCC 19977 expressing tomato RFP assessed as bacterial growth inhibition incubated for 3 days in MHII medium by RFP fluorescence based broth microdilution method; assay type: functional; conditions: ATCC 19977, 72 h, time 3 day
Procedure, shortened: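 Broth microdilution in MHII broth with 0.05 % Tween 80, against the RFP-expressing strain. Twofold nine-point dilution series. Inoculum 5 x 10⁵ cells/mL from a mid-log preculture. Incubated 3 days at 37 °C. Read-out by RFP fluorescence (ex 544/em 590 nm). Controls were 1 % DMSO and 100 μM amikacin. MIC₉₀ from duplicates, averaged.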

MCF7 = test: Cytotoxicity against human MCF7 cells assessed as reduction in cell viability incubated for 72 hrs by SRB assay; assay type: toxicity, cell-based
[4] = tested on: Mycobacteroides abscessus; test: Antibacterial activity against Mycobacterium abscessus ATCC 19977 expressing tomato RFP infected in human THP-1 cells assessed as bacterial growth inhibition incubated for 4 days in RPMI medium by RFP fluorescence based assay; assay type: functional; conditions: ATCC 19977, 96 h, time 4 day
Procedure, shortened: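 RFP M. abscessus washed, moved into RPMI, filtered through 5 µm and opsonised with 10 % human serum for 30 min. THP-1 cells infected at MOI 5:1 with PMA 40 ng/mL for 4 h at 37 °C, then washed. Infected cells (1x10⁵/well) given a ten-point twofold series. Incubated 4 days at 37 °C, 5 % CO₂. Cells PFA-fixed and DAPI-stained. RFP quantified by imaging. Controls were DMSO and 1.5 µM bedaquiline. Duplicate.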

[5] = tested on: Mycolicibacterium smegmatis; test: Antibacterial activity against Mycobacterium smegmatis mc2 155 expressing tomato RFP assessed as bacterial growth inhibition incubated for 3 days in 7H9 medium by RFP fluorescence based broth microdilution method; assay type: functional; conditions: mc2 155, 72 h, time 3 day; procedure, shortened: as §1
[6] = tested on: Mycobacterium tuberculosis; test: Antibacterial activity against Mycobacterium tuberculosis H37Rv ATCC 27294 assessed as bacterial growth inhibition incubated for 7 days in 7H9 medium by optical density based microplate reader analysis; assay type: functional; conditions: H37Rv ATCC 27294, 168 h, time 7 day
Procedure, shortened: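 Compounds serially diluted in flat-bottom 96-well plates. Mid-log culture mixed in to a final OD₆₀₀ of 0.05. Sealed plates incubated in humidified boxes at 37 °C for 7 days with shaking at 80 rpm. Turbidity read at 600 nm. MIC₉₀ taken from dose–response curves. Two biological replicates, averaged.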

A-375 = test: Cytotoxicity against human A-375 cells assessed as reduction in cell viability incubated for 72 hrs by SRB assay; assay type: toxicity, cell-based
HeLa = test: Cytotoxicity against human HeLa cells assessed as reduction in cell viability incubated for 72 hrs by SRB assay; assay type: toxicity, cell-based
HT-29 = test: Cytotoxicity against human HT-29 cells assessed as reduction in cell viability incubated for 72 hrs by SRB assay; assay type: toxicity, cell-based
A2780 = test: Cytotoxicity against human A2780 cells assessed as reduction in cell viability incubated for 72 hrs by SRB assay; assay type: toxicity, cell-based
[7] = tested on: Mycobacteroides abscessus; test: Antibacterial activity against Mycobacterium abscessus Bamboo harboring inactive clarithromycin-sensitive erm41 C28 sequevar assessed as bacterial growth inhibition incubated for 3 days in 7H9 medium by optical density based method; assay type: functional; conditions: 72 h, time 3 day
[8] = Kinetic solubility of compound in PBS at 0.78 to 500 uM measured immediately by nephelometric method; assay type: physicochemical; conditions: buffer, dose 0.78-500 µM
Procedure, shortened: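 DMSO stocks prediluted in DMSO, then diluted 1:50 into PBS (2 % DMSO final) and read immediately by nephelometry at 0.78–500 μM; blank-corrected data fitted by segmental regression; quadruplicates from one stock.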

[9] = Cytotoxicity against mouse NIH3T3 cells assessed as reduction in cell viability incubated for 72 hrs by SRB assay; assay type: toxicity, cell-based; conditions: mouse, NIH3T3 cells

Row | SMILES | MIC90 [1] | MIC90 [2] | MIC90 [3] | EC50 (MCF7) | MIC50 [4] | MIC90 [4] | MIC90 [5] | MIC90 [6] | EC50 (A-375) | EC50 (HeLa) | EC50 (HT-29) | EC50 (A2780) | MIC50 [7] | MIC90 [7] | Kinetic_solubility [8] | EC50 at 72 h [9]
1 | O=C(N[C@H](Cc1cccs1)C(=O)Nc1ccccc1N1CC[S+]([O-])CC1)c1ccccc1F | 0.2 µM (≈ 0.0971 µg/mL) | 6.25 µM (≈ 3.04 µg/mL) | 12.5 µM (≈ 6.07 µg/mL) | 28.9 µM | 6.25 µM (≈ 3.04 µg/mL) | 50 µM (≈ 24.3 µg/mL) | 1.56 µM (≈ 0.758 µg/mL) | 1.56 µM (≈ 0.758 µg/mL) | 29.3 µM | > 30 µM | > 30 µM | 29 µM | 1.8 µM (≈ 0.874 µg/mL) | 6.5 µM (≈ 3.16 µg/mL) | 96 µM | > 30 µM
2 | O=C(N[C@H](Cc1cccs1)C(=O)Nc1ccccc1N1CC[S+]([O-])CC1)c1cccs1 | 0.2 µM (≈ 0.0947 µg/mL) | 12.5 µM (≈ 5.92 µg/mL) | 12.5 µM (≈ 5.92 µg/mL) | > 30 µM | 12.5 µM (≈ 5.92 µg/mL) | 100 µM (≈ 47.4 µg/mL) | 3.13 µM (≈ 1.48 µg/mL) | 3.13 µM (≈ 1.48 µg/mL) | > 30 µM | > 30 µM | > 30 µM | > 30 µM | 1.3 µM (≈ 0.616 µg/mL) | 5.8 µM (≈ 2.75 µg/mL) | 60 µM | > 30 µM
3 | O=C(N[C@H](Cc1ccccc1)C(=O)Nc1cc(F)ccc1N1CC[S+]([O-])CC1)c1ccccc1F | 0.2 µM (≈ 0.0995 µg/mL) | 3.31 µM (≈ 1.65 µg/mL) | 3.13 µM (≈ 1.56 µg/mL) | > 30 µM | 0.39 µM (≈ 0.194 µg/mL) | 12.5 µM (≈ 6.22 µg/mL) | 1.56 µM (≈ 0.776 µg/mL) | 0.78 µM (≈ 0.388 µg/mL) | > 30 µM | > 30 µM | > 30 µM | > 30 µM | 0.52 µM (≈ 0.259 µg/mL) | 2 µM (≈ 0.995 µg/mL) | 184 µM | > 30 µM
4 | O=C(N[C@H](Cc1ccc(O)cc1)C(=O)Nc1cc(F)ccc1N1CCSCC1)c1cccs1 | 0.1 µM (≈ 0.0486 µg/mL) | 12.5 µM (≈ 6.07 µg/mL) |  | > 30 µM | 12.5 µM (≈ 6.07 µg/mL) | 50 µM (≈ 24.3 µg/mL) | 12.5 µM (≈ 6.07 µg/mL) | 0.78 µM (≈ 0.379 µg/mL) | > 30 µM | > 30 µM | > 30 µM | > 30 µM | 1.6 µM (≈ 0.777 µg/mL) | 15 µM (≈ 7.28 µg/mL) | 78 µM | > 30 µM
5 | O=C(N[C@H](Cc1ccsc1)C(=O)Nc1ccccc1N1CC[S+]([O-])CC1)c1ccccc1F | 0.2 µM (≈ 0.0971 µg/mL) | 6.25 µM (≈ 3.04 µg/mL) | 12.5 µM (≈ 6.07 µg/mL) | > 30 µM | 6.25 µM (≈ 3.04 µg/mL) | 50 µM (≈ 24.3 µg/mL) | 1.56 µM (≈ 0.758 µg/mL) | 3.13 µM (≈ 1.52 µg/mL) | > 30 µM | > 30 µM | > 30 µM | > 30 µM | 1.5 µM (≈ 0.728 µg/mL) | 4.4 µM (≈ 2.14 µg/mL) | 96 µM | > 30 µM
6 | O=C(N[C@H](Cc1ccsc1)C(=O)Nc1ccccc1N1CCOCC1)c1cccs1 | 1.56 µM (≈ 0.689 µg/mL) | 12.5 µM (≈ 5.52 µg/mL) | 12.5 µM (≈ 5.52 µg/mL) | > 30 µM | 12.5 µM (≈ 5.52 µg/mL) | 50 µM (≈ 22.1 µg/mL) | 1.56 µM (≈ 0.689 µg/mL) | 3.13 µM (≈ 1.38 µg/mL) | > 30 µM | > 30 µM | > 30 µM | > 30 µM | 2.3 µM (≈ 1.02 µg/mL) | 7 µM (≈ 3.09 µg/mL) | 30 µM | > 30 µM
7 | O=C(N[C@H](Cc1cccs1)C(=O)Nc1ccccc1N1CCOCC1)c1ccccc1F | 0.78 µM (≈ 0.354 µg/mL) | 6.25 µM (≈ 2.83 µg/mL) | 12.5 µM (≈ 5.67 µg/mL) | > 30 µM | 6.25 µM (≈ 2.83 µg/mL) | 25 µM (≈ 11.3 µg/mL) | 1.56 µM (≈ 0.708 µg/mL) | 3.13 µM (≈ 1.42 µg/mL) | > 30 µM | > 30 µM | > 30 µM | > 30 µM | 2 µM (≈ 0.907 µg/mL) | 7 µM (≈ 3.17 µg/mL) | 39 µM | > 30 µM
8 | O=C(N[C@H](Cc1ccccc1)C(=O)Nc1cc(F)ccc1N1CC[S+]([O-])CC1)c1cccs1 | 0.05 µM (≈ 0.0243 µg/mL) | 1.56 µM (≈ 0.758 µg/mL) | 3.13 µM (≈ 1.52 µg/mL) | > 30 µM | 0.78 µM (≈ 0.379 µg/mL) | 25 µM (≈ 12.1 µg/mL) | 1.56 µM (≈ 0.758 µg/mL) | 0.4 µM (≈ 0.194 µg/mL) | > 30 µM | > 30 µM | > 30 µM | > 30 µM | 0.28 µM (≈ 0.136 µg/mL) | 1.9 µM (≈ 0.923 µg/mL) | 131 µM | > 30 µM
9 | O=C(N[C@H](Cc1ccc(O)cc1)C(=O)Nc1cc(F)ccc1N1CCS(=O)(=O)CC1)c1cccs1 | 0.05 µM (≈ 0.0259 µg/mL) | 6.25 µM (≈ 3.24 µg/mL) | 3.13 µM (≈ 1.62 µg/mL) | > 30 µM | 6.25 µM (≈ 3.24 µg/mL) | 25 µM (≈ 12.9 µg/mL) | 6.25 µM (≈ 3.24 µg/mL) | 0.78 µM (≈ 0.404 µg/mL) | > 30 µM | > 30 µM | 29.8 µM | 29.7 µM | 0.4 µM (≈ 0.207 µg/mL) | 9 µM (≈ 4.66 µg/mL) | 170 µM | > 30 µM
10 | O=C(N[C@H](Cc1ccc(O)cc1)C(=O)Nc1cc(F)ccc1N1CCSCC1)c1ccccc1F | 0.2 µM (≈ 0.0995 µg/mL) |  | 50 µM (≈ 24.9 µg/mL) | > 30 µM | 6.25 µM (≈ 3.11 µg/mL) | 25 µM (≈ 12.4 µg/mL) | 6.25 µM (≈ 3.11 µg/mL) | 1.56 µM (≈ 0.776 µg/mL) | > 30 µM | > 30 µM | > 30 µM | > 30 µM | 1.7 µM (≈ 0.846 µg/mL) | 15 µM (≈ 7.46 µg/mL) | 58 µM | > 30 µM
